# Measurements pooled from the literature.
# Compare with care: the assays were run in different laboratories.
# Target: Dual specificity protein kinase TTK (TTK, Homo sapiens, UniProt P33981)
# Residues used in one study (P33981 1-857): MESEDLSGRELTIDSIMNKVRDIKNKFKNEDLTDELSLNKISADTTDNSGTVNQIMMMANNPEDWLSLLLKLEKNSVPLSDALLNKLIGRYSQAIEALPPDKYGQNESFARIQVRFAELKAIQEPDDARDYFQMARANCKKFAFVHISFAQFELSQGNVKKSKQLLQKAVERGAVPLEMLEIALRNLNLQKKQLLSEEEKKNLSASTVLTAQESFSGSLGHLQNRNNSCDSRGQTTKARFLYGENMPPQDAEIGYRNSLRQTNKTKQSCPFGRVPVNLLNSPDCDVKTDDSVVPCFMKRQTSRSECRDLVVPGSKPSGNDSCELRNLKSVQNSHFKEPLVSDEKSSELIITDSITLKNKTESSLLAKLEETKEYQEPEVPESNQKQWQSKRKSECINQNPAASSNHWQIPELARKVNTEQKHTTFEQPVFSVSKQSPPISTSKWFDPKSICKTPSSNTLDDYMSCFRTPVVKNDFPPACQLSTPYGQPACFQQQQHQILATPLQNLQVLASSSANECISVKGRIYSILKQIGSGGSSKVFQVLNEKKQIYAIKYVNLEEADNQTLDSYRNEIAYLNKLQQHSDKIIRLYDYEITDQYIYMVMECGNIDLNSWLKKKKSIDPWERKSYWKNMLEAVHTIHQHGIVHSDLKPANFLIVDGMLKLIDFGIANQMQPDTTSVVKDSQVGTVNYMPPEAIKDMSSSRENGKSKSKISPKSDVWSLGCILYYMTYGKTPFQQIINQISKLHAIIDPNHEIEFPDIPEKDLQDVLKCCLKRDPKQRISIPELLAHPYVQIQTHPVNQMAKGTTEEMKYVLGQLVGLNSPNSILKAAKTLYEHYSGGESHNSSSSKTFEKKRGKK
SMILES,test,setting,endpoint,value
FC(F)(F)c1ccc2c(c1)nc(-c1cccnc1)n2C1CC1,"cell-free assay, competition with immobilised ligand",1 µM,remaining binding,100%
CC(C)(O)[C@H]1CC[C@H](Nc2ccc3ncc(-c4cccc(C(F)(F)F)c4)n3n2)CC1,"enzyme activity, inhibitor",1 µM,remaining activity,79.8%
O=C(N1CCS(=O)(=O)CC1)N1C[C@H](c2ccc(OC(F)(F)F)cc2)C[C@H](c2nc(C3CC3)no2)C1,"cell-free assay, competition with immobilised ligand",1 µM,remaining binding,82%
Cn1c2c(c3ccc(Cl)c(Cl)c31)C(C#N)C1(CCN(C(=O)OC(C)(C)C)CC1)NC2=O (racemic),"thermal stability, DSF",10 µM,ΔTm,0 °C
O=C1Nc2ccc(Cl)cc2C1=Cc1cc(Cl)c(O)c(Cl)c1,cell-free assay,0.5 µM,remaining signal,84.4%
Cc1c[nH]c2nccc(Oc3c(F)cc(Nc4cc(Cl)nc(N)n4)cc3F)c12,"cell-free assay, competition with immobilised ligand",0.1 µM,remaining binding,96%
CC(C)(C)c1nc(-c2cccc(NS(=O)(=O)c3c(F)cccc3F)c2F)c(-c2ccnc(N)n2)s1,"enzyme activity, inhibitor, radiometric",1 µM,remaining activity,92%
Cn1c2c(Cl)c(Cl)ccc2c2cn[nH]c(=O)c21,"thermal stability, DSF",10 µM,ΔTm,0.6 °C
Nc1nc(Nc2ccc(S(N)(=O)=O)cc2)nn1C(=O)c1c(F)cccc1F,cell-free assay,0.5 µM,remaining signal,77.5%
FC(F)(F)Oc1cccc(-c2cnc3ccc(-c4ccncc4)nn23)c1,"enzyme activity, inhibitor, radiometric",1 µM,activity vs control,70%
O=C(NS(=O)(=O)c1ccc(NCC2CCOCC2)c([N+](=O)[O-])c1)c1ccc(N2CCN(Cc3ccc(C(F)(F)F)cc3-c3ccc(Cl)cc3)CC2)cc1Oc1cnc2[nH]ccc2c1,"cell-free assay, competition with immobilised ligand",1 µM,remaining binding,100%
Cn1c2c(c3ccc(Cl)c(Cl)c31)C(C#N)C1(CCCCC1)NC2=O (racemic),"thermal stability, DSF",10 µM,ΔTm,0.7 °C
COc1cc(Nc2cnc(C#N)c(O[C@H](C)CN(C)C)n2)ncc1-c1cnn(C)c1,"enzyme activity, inhibitor, radiometric",1 µM,remaining activity,81%
Cc1nccc(COC(=O)N2C[C@@H]3[C@@H](CNC(=O)c4ccc5[nH]nnc5c4)[C@@H]3C2)n1,"cell-free assay, competition with immobilised ligand",1 µM,remaining binding,89%
Oc1cccc(-c2nc(N3CCOCC3)c3oc4ncccc4c3n2)c1,"enzyme activity, inhibitor",10 µM,remaining activity,66%
Cn1c2c(c3ccc(Cl)c(Cl)c31)C(C#N)C(C)(C)NC2=O (stereo not shown),"thermal stability, DSF",10 µM,ΔTm,1.2 °C
O=C1NC(=O)c2cc(Nc3ccc(F)cc3)c(Nc3ccc(F)cc3)cc21,cell-free assay,0.5 µM,remaining signal,95.4%
O=C(Nc1cccnn1)N1CCC(=Cc2cccc(Oc3ccc(C(F)(F)F)cn3)c2)CC1,"cell-free assay, competition with immobilised ligand",1 µM,remaining binding,100%
CCN(CC)CCNC(=O)c1c(C)[nH]c(/C=C2\C(=O)Nc3ccc(F)cc32)c1C,cell-free assay,0.5 µM,remaining signal,68%
NS(=O)(=O)c1cc(NC(=O)C2(c3ccccc3Cl)CC2)ccc1Oc1cccc(Cl)c1,"cell-free assay, competition with immobilised ligand",1 µM,remaining binding,100%
Cn1c(=O)n(-c2ccc(C(C)(C)C#N)cc2)c2c3cc(-c4cnc5ccccc5c4)ccc3ncc21,"enzyme activity, inhibitor",10 µM,remaining activity,91%
Nc1ncnc2occ(-c3ccc(NC(=O)Nc4cc(C(F)(F)F)ccc4F)cc3)c12,cell-free assay,20 µM,remaining signal,4.5%
